# Legend:
# Type in all cases: toxicity, cell-based
# [1] = test system: HEK-293T; assay: Multiplex assay against HEK293T; settings: human;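 as to Population Tubulin-Different-Phenotype (%): share of the cells with healthy nuclei that show this phenotype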
# Procedure, shortened: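 Cells stained live at seeding with Hoechst33342, BioTracker Green Microtubule Cytoskeleton Dye, MitoTracker Red and Annexin V Alexa Fluor 680 were imaged on a CQ1 microscope at 37°C and 5% CO2 after compound addition. Their classification by CellPathfinder machine-learning gating ran from Hoechst high-intensity objects versus normal cells, to healthy, pyknosed or fragmented nuclei among normal cells, to mitotic or apoptotic among pyknosed cells. Tubulin, mitochondrial-mass and membrane-permeability phenotypes are per cents of healthy-nucleus cells.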
# [2] = test system: HEK-293T; assay: Incucyte cell viability with HEK293T; settings: human, 10 µM, compound concentration 10 uM; also: filed as whole numbers so only -1 and 0 and 1 occur
# [3] = test system: Fibroblast; assay: Incucyte cell viability with human fibroblast; settings: 10 µM, compound concentration 10 uM; also: filed as whole numbers so only -1 and 0 and 1 occur
# [4] = 12 h, 1 µM, compound concentration 1 uM, replicate 1
# [5] = 12 h, 1 µM, compound concentration 1 uM, replicate 2
# [6] = 12 h, 10 µM, compound concentration 10 uM, replicate 1
# [7] = 12 h, 10 µM, compound concentration 10 uM, replicate 2
# [8] = 24 h, 1 µM, compound concentration 1 uM, replicate 1
# [9] = 24 h, 1 µM, compound concentration 1 uM, replicate 2
# [10] = 24 h, 10 µM, compound concentration 10 uM, replicate 1
# [11] = 24 h, 10 µM, compound concentration 10 uM, replicate 2
# [12] = 6 h, replicate number 1, timepoint 6 hours
# [13] = 12 h, replicate number 1, timepoint 12 hours
# [14] = 18 h, replicate number 1, timepoint 18 hours
# [15] = 24 h, replicate number 1, timepoint 24 hours
structure (smiles),measurement,setting,value
CCOC(=O)CCNc1cc(N2CCc3ccccc3CC2)nc(-c2ccccn2)n1,Population Apoptotic (%),[1]; [4],15%
same,Population Fragmented Nuclei (%),[1]; [4],15%
same,Population Healthy Nuclei (%),[1]; [4],66%
same,Population Hoechst High Intensity Objects (%),[1]; [4],9%
same,Population Membrane Permeable-Phenotype (%),[1]; [4],4%
same,Population Mitochondria Different-Phenotype (%),[1]; [4],3%
same,Population Mitotic Cells (%),[1]; [4],84%
same,Population Normal (%),[1]; [4],90%
same,Population Pyknosed Nuclei (%),[1]; [4],17%
same,Population Tubulin-Different-Phenotype (%),[1]; [4],4%
same,Total Cell Count,[1]; [4],720
same,Population Apoptotic (%),[1]; [5],8%
same,Population Fragmented Nuclei (%),[1]; [5],8%
same,Population Healthy Nuclei (%),[1]; [5],86%
same,Population Hoechst High Intensity Objects (%),[1]; [5],1%
same,Population Membrane Permeable-Phenotype (%),[1]; [5],1%
same,Population Mitochondria Different-Phenotype (%),[1]; [5],8%
same,Population Mitotic Cells (%),[1]; [5],91%
same,Population Normal (%),[1]; [5],98%
same,Population Pyknosed Nuclei (%),[1]; [5],4%
same,Population Tubulin-Different-Phenotype (%),[1]; [5],5%
same,Total Cell Count,[1]; [5],1753
same,Population Apoptotic (%),[1]; [6],22%
same,Population Fragmented Nuclei (%),[1]; [6],13%
same,Population Healthy Nuclei (%),[1]; [6],54%
same,Population Hoechst High Intensity Objects (%),[1]; [6],16%
same,Population Membrane Permeable-Phenotype (%),[1]; [6],4%
same,Population Mitochondria Different-Phenotype (%),[1]; [6],27%
same,Population Mitotic Cells (%),[1]; [6],77%
same,Population Normal (%),[1]; [6],83%
same,Population Pyknosed Nuclei (%),[1]; [6],32%
same,Population Tubulin-Different-Phenotype (%),[1]; [6],31%
same,Total Cell Count,[1]; [6],622
same,Population Apoptotic (%),[1]; [7],26%
same,Population Fragmented Nuclei (%),[1]; [7],3%
same,Population Healthy Nuclei (%),[1]; [7],87%
same,Population Hoechst High Intensity Objects (%),[1]; [7],4%
same,Population Membrane Permeable-Phenotype (%),[1]; [7],2%
same,Population Mitochondria Different-Phenotype (%),[1]; [7],43%
same,Population Mitotic Cells (%),[1]; [7],73%
same,Population Normal (%),[1]; [7],95%
same,Population Pyknosed Nuclei (%),[1]; [7],8%
same,Population Tubulin-Different-Phenotype (%),[1]; [7],56%
same,Total Cell Count,[1]; [7],1158
same,Population Apoptotic (%),[1]; [8],20%
same,Population Fragmented Nuclei (%),[1]; [8],12%
same,Population Healthy Nuclei (%),[1]; [8],79%
same,Population Hoechst High Intensity Objects (%),[1]; [8],4%
same,Population Mitochondria Different-Phenotype (%),[1]; [8],2%
same,Population Mitotic Cells (%),[1]; [8],79%
same,Population Normal (%),[1]; [8],95%
same,Population Pyknosed Nuclei (%),[1]; [8],8%
same,Population Tubulin-Different-Phenotype (%),[1]; [8],7%
same,Total Cell Count,[1]; [8],821
same,Population Apoptotic (%),[1]; [9],1%
same,Population Fragmented Nuclei (%),[1]; [9],23%
same,Population Healthy Nuclei (%),[1]; [9],73%
same,Population Hoechst High Intensity Objects (%),[1]; [9],2%
same,Population Membrane Permeable-Phenotype (%),[1]; [9],5%
same,Population Mitochondria Different-Phenotype (%),[1]; [9],1%
same,Population Mitotic Cells (%),[1]; [9],98%
same,Population Normal (%),[1]; [9],97%
same,Population Pyknosed Nuclei (%),[1]; [9],2%
same,Population Tubulin-Different-Phenotype (%),[1]; [9],6%
same,Total Cell Count,[1]; [9],2917
same,Population Apoptotic (%),[1]; [10],40%
same,Population Fragmented Nuclei (%),[1]; [10],14%
same,Population Healthy Nuclei (%),[1]; [10],46%
same,Population Hoechst High Intensity Objects (%),[1]; [10],18%
same,Population Membrane Permeable-Phenotype (%),[1]; [10],4%
same,Population Mitochondria Different-Phenotype (%),[1]; [10],54%
same,Population Mitotic Cells (%),[1]; [10],59%
same,Population Normal (%),[1]; [10],81%
same,Population Pyknosed Nuclei (%),[1]; [10],38%
same,Population Tubulin-Different-Phenotype (%),[1]; [10],47%
same,Total Cell Count,[1]; [10],535
same,Population Apoptotic (%),[1]; [11],29%
same,Population Fragmented Nuclei (%),[1]; [11],4%
same,Population Healthy Nuclei (%),[1]; [11],83%
same,Population Hoechst High Intensity Objects (%),[1]; [11],8%
same,Population Membrane Permeable-Phenotype (%),[1]; [11],2%
same,Population Mitochondria Different-Phenotype (%),[1]; [11],50%
same,Population Mitotic Cells (%),[1]; [11],70%
same,Population Normal (%),[1]; [11],91%
same,Population Pyknosed Nuclei (%),[1]; [11],12%
same,Population Tubulin-Different-Phenotype (%),[1]; [11],65%
same,Total Cell Count,[1]; [11],1034
same,Growth Rate,"[2]; 0 h, replicate number 1, timepoint 0 hours",1
same,Growth Rate,[2]; [12],0
same,Growth Rate,[2]; [13],0
same,Growth Rate,[2]; [14],0
same,Growth Rate,[2]; [15],0
same,Growth Rate,"[3]; 0 h, replicate number 2, timepoint 0 hours",0
same,Growth Rate,[3]; [12],1
same,Growth Rate,[3]; [13],1
same,Growth Rate,[3]; [14],1
same,Growth Rate,[3]; [15],1

# Source: ChEMBL document CHEMBL4689842, “EUbOPEN Chemogenomics Library wave 1” (2021)
